In paper PMC8336959 (Science Advances, 2021):
Values belong to the molecule of their own block, whether it stands above or below them. Square brackets hold non-standard residues; d marks the D form. Ends that are not written are not given here. pY = N[C@@H](Cc1ccc(OP(=O)(O)O)cc1)C(=O)O

Legend:
[1] = Sulforhodamine B assay of olaparib-induced cytotoxicity, control cells; format: cell-based; details: human, control (WT) HeLa cells
Method in brief: (§1)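 HeLa cells kept in RPMI 1640 with 10% FBS at 10% CO2. Knockout made by CRISPR-Cas9 gRNA delivered by lentivirus, with puromycin or blasticidin selection; clones checked by Western blot and pooled. Stable reconstitution with wild-type or K109R Strep-tagged GRB2. Cytotoxicity of PARP inhibitor read by sulforhodamine B staining. IC50 taken from the concentration–response data.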

[2] = Sulforhodamine B assay of olaparib-induced cytotoxicity, GRB2-KO cells; format: cell-based, human; details: human, GRB2-KO HeLa cells
[3] = system: GRB2-KO HeLa cells; experiment: as above; format: cell-based, human; details: Sulforhodamine B assay, ratio of IC50 WT vs GRB2-KO
[4] = Sulforhodamine B assay of olaparib-induced cytotoxicity, KO + GRB2 cells; format: cell-based; details: human, GRB2-KO HeLa cells reconstituted with WT GRB2
Method in brief: as §1

[5] = Sulforhodamine B assay of olaparib-induced cytotoxicity, KO + K109R cells; format: cell-based; details: human, GRB2-KO HeLa cells reconstituted with K109R mutant GRB2
Method in brief: as §1

[6] = system: control (WT) HeLa cells; experiment: Annexin V/PI staining assay, control cells; format: cell-based, human; details: FACS, 50 μM olaparib for 72 hours, triplicate
[7] = system: GRB2-KO HeLa cells; experiment: Annexin V/PI staining assay, GRB2-KO cells; format: cell-based, human; details: FACS, 50 μM olaparib for 72 hours, triplicate
Method in brief: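 HeLa cells (GRB2-knockout and comparison lines) grown in RPMI 1640 with 10% FBS at 10% CO2. Cells treated 72 h with DMSO or 50 μM PARP inhibitor, then trypsinized, washed and resuspended in annexin-binding buffer. Labelled with annexin V–Alexa Fluor 647 plus PI for 15 min at room temperature in the dark. Annexin V- and PI-positive fractions scored by flow cytometry against the DMSO control. Triplicate.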

[8] = system: GRB2-KO HeLa cells reconstituted with ^K109RGRB2; experiment: Annexin V/PI staining assay, KO + K109R cells; format: cell-based, human; details: FACS, 50 μM olaparib for 72 hours, compared with GRB2-KO
[9] = molecular target: GRB2-SH2 domain (Homo sapiens, UniProt P62993); experiment: MST binding of synthetic peptides to Atto488-labeled GRB2-SH2 domain; details: synthetic peptide
[10] = system: human MRE11 (residues 1 to 411); experiment: MST binding of Atto488-labeled GRB2; details: bacterially expressed purified proteins

GRB2-SH2 domain, sequence (P62993 60-152 limits assumed): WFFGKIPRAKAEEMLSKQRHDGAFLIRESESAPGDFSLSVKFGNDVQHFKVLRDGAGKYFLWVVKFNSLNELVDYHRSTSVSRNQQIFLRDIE

Molecule: O=C(c1cc(Cc2n[nH]c(=O)c3ccccc23)ccc1F)N1CCN(C(=O)C2CC2)CC1 [olaparib]
IC50 [1]: 124 ± 41 µM
IC50 [2]: 18 ± 2.9 µM
sensitivity of GRB2-KO cells relative to WT control cells [3]: seven
IC50 [4]: 164 ± 47 µM
IC50 [5]: 20 ± 3 µM
olaparib-induced apoptosis, share of cells [6]: 20%
olaparib-induced apoptosis, share of cells [7]: 60%
olaparib-induced apoptosis, in words [8]: failed to rescue the phenotype

binding to GRB2-SH2 domain in words [9]: failed to produce a binding isotherm
Molecule: PSGGKKATQA(pS)QEY [pS139 H2AX]

binding to GRB2-SH2 domain in words [9]: failed to produce a binding isotherm
Molecule: PSGGKKATQASQE(pY) [pY142 H2AX]

Molecule: PWVN[pY]QDGNLN [WVNpYQDGNLN]
binding to GRB2-SH2 domain in words [9]: limited impact

Molecule: ^K109RGRB2: GRB2 lysine-109-to-arginine mutant, MRE11 nonbinding, generated by site-directed mutagenesis
MRE11 binding in words [10]: no binding
